Usually CLint scaled stands for the rate of metabolic loss divided by the concentration. High values mean rapid turnover, low ones slow turnover. The IC50 is the concentration that inhibits the measured activity by half. A word on the Cmax: it is the peak of the concentration-time curve. By AUC(0-inf) is commonly meant total exposure, with the tail of the curve extrapolated. A low value points to less exposure. For orientation: Tmax means the time at which the peak concentration occurs.

Data set [1] is described as follows: in vitro. Conditions: rat, liver microsomes; call rule not given here. On the technique in general: Microsomes from liver hold many membrane-bound enzymes, among them those of drug oxidation.
The nature of data set [2]: in vitro. To be noted: mouse, liver microsomes.
Data set [3] in a line: in vitro. Conditions: human, liver microsomes.
Data set [4] concerns the target 3',5'-cyclic-AMP phosphodiesterase 4A (Homo sapiens, UniProt P27815). The data set is described as follows: Inhibition of recombinant human PDE4A overexpressed in HEK293 cells assessed as reduction in cAMP hydrolysis by HTRF based immunoassay. Type of data set: cell-based. Conditions: hek293. In a few lines: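 Human PDE4A from lysate of HEK293 cells overexpressing the enzyme hydrolyses cAMP; remaining cAMP measured by HTRF competitive immunoassay (d2-labelled cAMP vs cryptate anti-cAMP antibody), signal inversely proportional to cAMP; IC50 determined.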

Data set [5] in a line: in vivo. Conditions: male, Sprague-Dawley, rat, po, 5 mg/kg.
A short description of data set [6]: in vivo. Conditions: male, Sprague-Dawley, rat, po, 5 mg/kg. The source holds these as a separate data set.
The nature of data set [7]: Inhibition of embelin-induced migration of human neutrophils preincubated for 30 mins followed by embelin addition and measured after 1 hr by ATPlite luminescence assay. To be noted: Neutrophil. Background: In ATP-based viability assays light output follows the ATP content of the culture.
Data set [8] in a line: in vivo. Conditions: male, Sprague-Dawley, rat, po, 5 mg/kg. This is another data set of the same source.

3',5'-cyclic-AMP phosphodiesterase 4A, sequence (P27815 whole entry): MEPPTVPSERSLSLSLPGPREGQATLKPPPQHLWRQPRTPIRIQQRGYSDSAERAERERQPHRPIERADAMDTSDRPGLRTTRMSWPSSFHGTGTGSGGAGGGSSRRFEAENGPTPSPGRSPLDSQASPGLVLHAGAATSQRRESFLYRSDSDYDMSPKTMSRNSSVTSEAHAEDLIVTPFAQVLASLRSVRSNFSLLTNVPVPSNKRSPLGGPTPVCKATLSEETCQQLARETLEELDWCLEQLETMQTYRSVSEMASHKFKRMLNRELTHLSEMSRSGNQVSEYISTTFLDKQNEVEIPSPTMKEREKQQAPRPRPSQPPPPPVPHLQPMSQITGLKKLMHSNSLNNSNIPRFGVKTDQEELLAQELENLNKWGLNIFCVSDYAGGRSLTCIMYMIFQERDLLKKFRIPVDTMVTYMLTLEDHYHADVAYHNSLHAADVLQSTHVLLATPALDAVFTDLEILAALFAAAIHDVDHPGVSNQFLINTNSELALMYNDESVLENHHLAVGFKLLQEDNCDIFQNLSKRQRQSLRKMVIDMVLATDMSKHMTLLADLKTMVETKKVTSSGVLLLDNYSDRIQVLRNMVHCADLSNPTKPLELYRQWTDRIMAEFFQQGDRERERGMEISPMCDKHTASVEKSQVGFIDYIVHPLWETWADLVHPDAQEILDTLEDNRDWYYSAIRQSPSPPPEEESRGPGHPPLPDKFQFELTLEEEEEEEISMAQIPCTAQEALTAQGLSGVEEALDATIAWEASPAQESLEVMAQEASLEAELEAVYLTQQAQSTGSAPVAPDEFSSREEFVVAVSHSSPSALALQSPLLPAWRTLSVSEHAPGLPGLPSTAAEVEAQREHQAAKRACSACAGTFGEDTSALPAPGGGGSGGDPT

Regarding `O=c1nc(OCC2COCCO2)cc2n1CCc1cc(C#CC3CC3)ccc1-2` (racemic), the CLint scaled at 0.5 h, 1 µM in data set [1] was 23.3 mL/min/kg; in data set [2], 162 mL/min/kg; in data set [3], 36.7 mL/min/kg. The half-inhibitory concentration (IC50) entry was “Not Active” in data set [4] and 17 nM in data set [7]. The molecule further gave a Cmax at 1.7 h in data set [5] of 2420 ng/mL. In data set [6], this molecule registered an area under the curve AUC(0-inf) at 24 h of 10200 ng·h/mL. Also, in data set [8], the time of peak concentration (Tmax) amounted to 1.7 h.

Values taken from ChEMBL document CHEMBL4673243, “Discovery of 9-Cyclopropylethynyl-2-((S)-1-[1,4]dioxan-2-ylmethoxy)-6,7-dihydropyrimido[6,1-a]isoquinolin-4-one (GLPG1205), a Unique GPR84 Negative Allosteric Modulator Undergoing Evaluation in a Phase II Clinical Trial” (J Med Chem, 2020).
